Compound activity deposited in PubChem by several laboratories.
Exocytosis inh: LAMP-1 surface exposure blockers, TALL-104 cells – cell-based, flow cytometry, MLPCN library, primary screen; TALL-104 LAMP-1 surface exposure; cells stimulated with thapsigargin and PMA; inhibition, % at 10 µM; 0.66% of 360,000 active;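 active = inhibition above about 55%, limit read from the data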
MC4R antag cAMP: MC4R antagonists of cAMP signaling, primary screen, cell-based, TR-FRET, antagonist arm of biased-ligand search | MC4R-expressing cells, MTII-stimulated cAMP, LANCE TR-FRET | inhibition, % at 6.5 µM | 0.48% of 360,000 active | AID 540295, 2011;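 active = inhibition above its plate's cutoff, the mean of tested wells on that plate plus 3 SD, cut at about 29% in these data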;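 also: 0% = Melanotan II alone and 100% = Melanotan II plus saturating MCL0020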
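System: U2OS-MC4R stable cell line; Technique: Eu-cAMP/anti-cAMP TR-FRET, emission 671 nm; Repeats: single well per compound; Also added: Melanotan II; Dosing: one concentration, 6.5 µM nominal; Schedule: 30-min compound, 1-h challenge, 1-h detection, room temperature.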
ABCB6 inh 2: ABCB6 transporter inhibitors, primary screen, K562-ABCB6 cells, flow cytometry, MLPCN library; ATP-binding cassette sub-family B member 6 (Homo sapiens), Q9NP58; K562-ABCB6 porphyrin accumulation, 1 h; active compounds read low; fluorescence ratio to DMSO, % at 10 µM; 0.19% of 360,000 active;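 active = fluorescence ratio to DMSO below 75%, the collection mean minus 3 SD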;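 also: signal is porphyrin accumulated inside mitochondria; 100% equals median channel fluorescence of DMSO control wells; lower ratio means ABCB6 inhibition with less porphyrin fluorescence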
Target sequence (Q9NP58 whole entry, looked up): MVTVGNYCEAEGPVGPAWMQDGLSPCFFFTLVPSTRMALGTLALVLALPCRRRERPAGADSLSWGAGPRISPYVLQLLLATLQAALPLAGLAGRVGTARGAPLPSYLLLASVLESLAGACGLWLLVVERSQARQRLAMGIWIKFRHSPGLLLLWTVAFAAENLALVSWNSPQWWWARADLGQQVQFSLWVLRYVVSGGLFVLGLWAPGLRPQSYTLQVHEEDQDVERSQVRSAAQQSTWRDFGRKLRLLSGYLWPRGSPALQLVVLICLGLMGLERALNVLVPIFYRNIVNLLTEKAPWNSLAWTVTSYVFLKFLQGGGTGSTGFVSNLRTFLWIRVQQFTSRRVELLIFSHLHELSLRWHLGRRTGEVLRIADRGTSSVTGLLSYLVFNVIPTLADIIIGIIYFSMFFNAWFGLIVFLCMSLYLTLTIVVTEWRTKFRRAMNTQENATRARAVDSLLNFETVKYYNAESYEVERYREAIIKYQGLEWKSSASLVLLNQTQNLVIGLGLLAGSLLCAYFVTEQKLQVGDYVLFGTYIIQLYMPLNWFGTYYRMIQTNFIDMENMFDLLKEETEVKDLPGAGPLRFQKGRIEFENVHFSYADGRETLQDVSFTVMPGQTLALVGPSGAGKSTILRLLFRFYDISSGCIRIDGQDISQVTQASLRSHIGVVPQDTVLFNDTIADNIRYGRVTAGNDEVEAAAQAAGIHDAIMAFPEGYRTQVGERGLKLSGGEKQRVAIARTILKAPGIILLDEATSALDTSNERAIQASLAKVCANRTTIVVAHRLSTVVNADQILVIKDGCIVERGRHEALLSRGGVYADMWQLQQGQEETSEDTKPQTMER
iPSC survival up: enhancers of single-cell hiPSC survival, primary screen, ATPlite luminescence | 100% = ROCK inhibitor wells, 0% = DMSO | survival enhancement, % at 20 µM | 0.044% of 360,000 active; in the data active = survival enhancement above about 18%;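 also: cells exposed to compounds for 16 hours before the ATP read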
MC4R barr agon: MC4R agonists recruiting beta-arrestin, primary screen, cell-based, luminescence, agonist arm of biased-ligand search. U2OS MC4R beta-arrestin complementation; percent of melanotan II response, DMSO zero. 0.98% of 360,000 active. Melanocortin receptor 4 (Homo sapiens), P32245. activation, % at 8.9 µM;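 active = activation above a per-plate cutoff, the mean activation of sample wells on that plate plus 3 SD, cut at about 8% in these data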
Tb MetRS inh: T. brucei MetRS inhibitors, primary screen, biochemical, luminescence; inhibition, % at 11.9 µM; 0.4% of 360,000 active; purified T. brucei MetRS, ATP depletion, Kinase-Glo luminescence; AID 624268, 2012; methionyl-tRNA synthetase (Trypanosoma brucei brucei);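 active = inhibition above a per-plate cutoff of the control wells' mean inhibition plus 3 SD, cut at about 5.5% in these data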;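 also: 0% = DMSO wells median and 100% = median of wells with control inhibitor compound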
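Dosing: 11.9 µM single point; system: parasite MetRS enzyme; technique: luminescence of leftover ATP; times: 15 min enzyme-compound preincubation, 2 h reaction, 10 min detection, 25 °C; replicates: each compound tested once; read-out basis: percent inhibition relative to median high and low control wells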
Exocytosis CP01: inhibitors of lytic granule exocytosis, confirmation, TALL-104 cells, flow cytometry, Cherry Pick01. 11% of 1,500 active. shares compounds with Exocytosis inh. AID 651954, 2012. LAMP-1 externalization; stimulated with PMA plus thapsigargin. inhibition, % at 10 µM; in the data active = inhibition above about 60%;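 also: 0% = stimulated vehicle wells and 100% = unstimulated wells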
The depositor's hits bear a star; . = no result shown. In the library only some 2.6% were active in any assay of this set; here they are far more common.

SMILES	Exocytosis inh	MC4R antag cAMP	ABCB6 inh 2	iPSC survival up	MC4R barr agon	Tb MetRS inh	Exocytosis CP01
CCN(CC)c1cc(C)c2cc(NC(=O)c3cccs3)ccc2n1	67*	5	101	-1	-1	1	-13
CCc1ccc(OC2(C)CCN(Cc3ccc(SC)cc3)C2)cc1 (centres undefined)	7	1	99	-1	2	0	.
O=C(CNC(=O)c1nc[nH]c1C(=O)NCc1ccccc1)OCc1ccccc1	-2	19	95	-2	-2	1	.
COc1cc(CN2CCN(C(c3ccccc3)c3ccccc3)CC2)cc(OC)c1OC	64*	0	91	0	1	0	-11
Cc1ccc(-c2nnn(CC(=O)N(CC(=O)NC3CCCCC3)c3ccc(F)c(Cl)c3)n2)o1	26	0	115	-1	5	-1	.
COc1ccc2cc(S(=O)(=O)N3CCCC3)ccc2c1	18	0	96	0	-1	0	.
OCCCNc1ncnc2oc(-c3ccccc3)c(-c3ccccc3)c12	66*	19	94	1	1	0	-6
CN(C)c1ccc(N2C(=O)CC(Sc3ccccc3C(=O)O)C2=O)cc1 (centres undefined)	37	3	107	0	-1	0	.
Cc1ccc(CNC(=O)c2ccc(N(C)S(=O)(=O)c3ccccc3)cc2)cc1	67*	-3	96	0	0	-1	-4
COc1ccc(N2C(=O)C3CC(C)=C(C)CC3C2=O)c(OC)c1 (centres undefined)	-2	2	95	-2	2	0	.
CCOC(=O)Cn1c(=O)oc2cc(S(=O)(=O)N3CCn4c3nc3ccccc34)ccc21	-4	25	99	2	0	1	.
O=C(Nc1ccc(S(=O)(=O)NCc2ccco2)cc1)c1ccc2ccccc2n1	98*	8	95	5	3	0	-9
CCCCc1ccc(NC(=O)CSc2nc(=O)n(CCN(CC)CC)c3c2CCC3)cc1	84*	6	99	0	0	0	21
CCOc1ccccc1N1CCN(C(=O)c2cc3cc(OC)ccc3[nH]2)CC1	1	0	96	-1	1	-1	.
COc1cccc(O)c1CN1CCC(C(=O)Nc2ccc(-c3cccc(C)c3)cc2)CC1	66*	6	95	0	7	1	14
CCOc1ccc(C(=O)CCN2CCCCC2)cc1	93*	28	111	-1	-1	0	-11
Cc1ccc(S(=O)(=O)c2nc(-c3ccco3)oc2SCC(=O)NCC2CCCO2)cc1 (centres undefined)	89*	-1	101	-1	0	0	-10
COc1ccc(-c2cc(-c3ccccc3)c(C#N)c(S(C)=O)n2)cc1 (centres undefined)	64*	7	95	-6	-2	0	-4
CCN1CCN(CCCNC(=O)CCC(=O)N2CCOc3ccccc32)CC1	-1	-1	103	-2	1	-1	.
O=C(O)c1ccccc1C(=O)NC1Cc2ccccc2C1	-4	-2	98	-1	-1	0	.
Cc1cc(=O)[nH]c(SCC(=O)N2CCCC(C)C2)n1 (centres undefined)	-5	4	95	0	2	-1	.
CC(=O)Nc1cc(-c2cccc(C)c2)cn2c(-c3ccc(S(C)(=O)=O)cc3)cnc12	-12	12	94	0	2	0	.
O=C(CN1CCN(Cc2cccc3ccccc23)CC1)NCCc1ccccc1	78*	16	91	-1	2	0	-13
CCOC(=O)C1(CCc2ccccc2)CCN(Cc2cc(OC)c(OC)cc2OC)CC1	64*	6	97	-1	0	0	-2
CCSc1nc2c(c(=O)[nH]c(=O)n2C)n1CC(O)COc1ccccc1 (centres undefined)	87*	23	101	7	1	0	-2
SMILES	Exocytosis inh	MC4R antag cAMP	ABCB6 inh 2	iPSC survival up	MC4R barr agon	Tb MetRS inh	Exocytosis CP01
CCC(=O)Nc1nonc1-c1nc2ccccc2n1CCC(C)C	63*	2	90	1	2	-1	-6
O=C(c1cccc(C(F)(F)F)c1)N1CCC(=O)N(C(CO)Cc2ccccc2)CC1 (centres undefined)	80*	5	103	0	-1	0	-5
CCOc1ccccc1N(C(=O)c1ccco1)C(C(=O)NC1CCCC1)c1cccs1 (centres undefined)	60*	5	97	0	-2	0	-14
CCOC(=O)C1=C(CC)Nc2ccccc2N=C1NC(=O)c1oc2ccccc2c1C	4	0	94	0	0	0	.
CC(C)(C)OC(=O)NCCCC[C@@H](C(=O)N1CCN(C(=O)OC(C)(C)C)CC1)n1cc(CCC(=O)O)nn1	-3	11	100	-1	0	0	.
COc1ccccc1CCNC(=O)CN1C(=O)c2ccccc2S1(=O)=O	4	12	94	1	-1	0	.
CCCCn1c(=O)c(CCC(=O)OCC(=O)Nc2cc(Cl)ccc2OC)nc2ccccc21	-2	7	94	0	-2	1	.
CS(=O)(=O)N(Cc1ccc(C(=O)Nc2ccccc2Sc2ccccc2)cc1)c1ccccc1	85*	5	101	-2	-1	-1	-2
CSc1ncc(Cl)c(C(=O)Nc2cccnc2)n1	79*	5	101	-1	1	-1	-4
CC(CC(=O)NC1CCCC1)c1ccccc1 (centres undefined)	0	10	93	-1	-1	0	.
Cc1ccc(C)c(NC(=O)COC(=O)c2cc(=O)c3ccccc3o2)c1	73*	5	104	1	-3	0	-12
CC(=O)c1cccc(NS(=O)(=O)c2ccc(N/C=C/C(=O)c3ccc(F)cc3)cc2)c1	-5	14	95	1	2	1	.
O=C(CNS(=O)(=O)c1c(F)cc(F)cc1Br)OCC(=O)N1CCCC1=O	61*	14	106	0	-2	0	-4
Cc1ccc(O)c(C(=O)CC(=O)c2ccccc2Cl)c1	-8	0	103	2	4	-1	.
